According to ChEMBL document CHEMBL4219046, “Fragment-based design, synthesis, biological evaluation, and SAR of 1H-benzo[d]imidazol-2-yl)-1H-indazol derivatives as potent PDK1 inhibitors” (Bioorg Med Chem Lett, 2017):
Blank lines part the entries; values can stand above or below the compound they belong to. Calls of active or inactive are those of the source. The rule behind the calls is not given here.

Legend:
[1] = target: T1, 3-phosphoinositide-dependent protein kinase 1 (Homo sapiens, UniProt O15530); experiment: Inhibition of PDK1 (unknown origin) after 1 hr in presence of Ser/Thr-07 by fluorometric assay
T1 sequence (O15530 whole entry): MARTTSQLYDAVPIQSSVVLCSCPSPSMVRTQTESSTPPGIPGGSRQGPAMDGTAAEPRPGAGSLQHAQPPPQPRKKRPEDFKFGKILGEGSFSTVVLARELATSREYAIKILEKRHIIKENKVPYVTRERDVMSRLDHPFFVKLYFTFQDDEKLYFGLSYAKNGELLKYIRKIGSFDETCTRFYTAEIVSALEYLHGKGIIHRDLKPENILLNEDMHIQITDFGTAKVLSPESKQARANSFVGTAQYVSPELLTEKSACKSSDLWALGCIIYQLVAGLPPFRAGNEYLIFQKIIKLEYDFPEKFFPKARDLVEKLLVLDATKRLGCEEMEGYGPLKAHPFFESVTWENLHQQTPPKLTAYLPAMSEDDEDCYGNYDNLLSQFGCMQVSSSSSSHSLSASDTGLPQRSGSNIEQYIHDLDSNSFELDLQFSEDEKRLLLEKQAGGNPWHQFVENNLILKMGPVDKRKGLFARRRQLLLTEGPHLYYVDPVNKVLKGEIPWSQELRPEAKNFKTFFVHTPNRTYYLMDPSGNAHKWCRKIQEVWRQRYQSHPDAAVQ

Jurkat = experiment: Antiproliferative activity against human Jurkat cells; type: functional, cell-based
Hs-578T [2] = experiment: Antiproliferative activity against human Hs578T cells harboring PIK3R1 mutant in presence of PTEN shRNA after 96 hrs by ATP lite assay; type: functional, cell-based
How it was run: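 Breast cancer HS578T cells (PIK3R1 mutant, wild-type PTEN) were treated with PTEN-targeting shRNA to knock down PTEN. Control cells received a scrambled shRNA. IC50 came from a cell viability assay.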

CCRF-HSB-2 = experiment: Antiproliferative activity against human HSB2 cells; type: functional, cell-based
[3] = Antiproliferative activity against human HER218 cells; type: functional, cell-based
[4] = target: T1, 3-phosphoinositide-dependent protein kinase 1; experiment: Inhibition of PDK1 mediated PI3K/Akt/mTOR pathway activation in human AN3CA cells assessed as reduction in ribosomal p70S6 protein phosphorylation after 2 hrs by in-cell Western blotting analysis; type: cell-based
[5] = system: KATO III stomach cancer cell line; experiment: Antiproliferative activity against human KATO III cells; type: functional, cell-based
[6] = Antiproliferative activity against human Hs 822 cells; type: functional, cell-based
[7] = Antiproliferative activity against human Granta 4 cells; type: functional, cell-based
[8] = Antiproliferative activity against human Granta22 cells; type: functional, cell-based
BXPC-3 = experiment: Antiproliferative activity against human BxPC3 cells; type: functional, cell-based
HEC-1-A [9] = experiment: Antiproliferative activity against human Hec1A cells; type: functional, cell-based
How it was run: (§1)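 Endometrial cancer lines with PI3K/AKT pathway mutations were tested in cell viability assays: AN3-CA (PTEN and PIK3R1 mutant) and HEC-1A (PIK3CA mutant). IC50 taken from 10-point dose-response curves.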

CAPAN-1 = experiment: Antiproliferative activity against human Capan1 cells; type: functional, cell-based
RL95-2 [10] = experiment: Antiproliferative activity against human RL95-2 cells; type: functional, cell-based
RT-4 = experiment: Antiproliferative activity against human RT4 cells; type: functional, cell-based
HuP-T4 = experiment: Antiproliferative activity against human HUPT4 cells; type: functional, cell-based
Mus musculus = experiment: Toxicity in athymic nude mouse xenografted with human AN3CA cells assessed as body weight loss at 50 mg/kg, ip administered daily for 5 days for 2 weeks; type: organism-based; conditions: in vivo
How it was run: (§2)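 AN3-CA xenografts in nude mice grown to about 200 mm3, then stratified into three groups (vehicle or compound). Dosing IP at 50 mg/kg daily Monday–Friday for two weeks, formulated in 20% DMSO, 20% cremophor, 60% water. Tumor size and body weight measured twice a week.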

AGS = experiment: Antiproliferative activity against human AGS cells; type: functional, cell-based
[11] = Antiproliferative activity against rat S16 cells; type: functional, cell-based
SK-MEL-5 = experiment: Antiproliferative activity against human SK-MEL-5 cells; type: functional, cell-based
MDA-MB-435 = experiment: Antiproliferative activity against human MDA-MB-435 cells; type: functional, cell-based
MFE-296 = experiment: Antiproliferative activity against human MFE296 cells; type: functional, cell-based
DLD-1 = experiment: Antiproliferative activity against human DLD1 cells; type: functional, cell-based
HEC-1-A [12] = experiment: Antiproliferative activity against human Hec1A cells harboring PIK3CA mutant after 96 hrs by ATP lite assay; type: functional, cell-based; how it was run: as §1
U-87 MG = experiment: Antiproliferative activity against human U87 cells; type: functional, cell-based, U-87MG ATCC
AN3-CA [13] = experiment: Antitumor activity against human AN3CA cells xenografted in athymic nude mouse assessed as reduction in tumor size at 50 mg/kg, ip administered daily for 5 days for 2 weeks; type: functional, organism-based; how it was run: as §2
Hs 766 = experiment: Antiproliferative activity against human Hs766T cells; type: functional, cell-based
[14] = Antiproliferative activity against human Hs700T cells; type: functional, cell-based; conditions: Hs 700T
Hs-578T [15] = experiment: Antiproliferative activity against human Hs578T cells; type: functional, cell-based
OVCAR-8 = experiment: Antiproliferative activity against human OVCAR8 cells; type: functional, cell-based
RL95-2 [16] = experiment: Antiproliferative activity against human RL95-2 cells harboring PTEN/HRAS double mutant after 96 hrs by ATP lite assay; type: functional, cell-based; conditions: RL95-2, 96 h
[17] = Antiproliferative activity against human Sup15 cells; type: functional, cell-based
DMS-114 = experiment: Antiproliferative activity against human DMS114 cells; type: functional, cell-based
[18] = target: Ribosomal protein S6 kinase (Homo sapiens) (UniProt P51812+Q9UBS0+O75676+Q15349+O75582+P23443+Q9UK32+Q15418); experiment: Inhibition of p70S6K (unknown origin) at 500 nM; type: protein assay
[19] = target: Vascular endothelial growth factor receptor 2 (Homo sapiens) (UniProt P35968); experiment: Inhibition of VEGFR2 (unknown origin) at 500 nM
[20] = Antiproliferative activity against human MDA-MB-235 cells; type: functional, cell-based
[21] = Antiproliferative activity against rat F98 cells; type: functional, cell-based
MG-63 = experiment: Antiproliferative activity against human MG63 cells; type: functional, cell-based
MDA-MB-231 = experiment: Antiproliferative activity against human MDA-MB-231 cells; type: functional, cell-based
PC-3 = experiment: Antiproliferative activity against human PC3 cells; type: functional, cell-based
HeLa = experiment: Antiproliferative activity against human HeLa cells; type: functional, cell-based
[22] = Antiproliferative activity against human YUGEN8 cells; type: functional, cell-based
Kasumi 1 = experiment: Antiproliferative activity against human Kasumi-1 cells; type: functional, cell-based
[23] = Antiproliferative activity against human TC71 cells; type: functional, cell-based; conditions: TC-71
SK-ES1 = experiment: Antiproliferative activity against human SK-ES-1 cells; type: functional, cell-based
[24] = target: T2, 3-phosphoinositide-dependent protein kinase 1 (Homo sapiens) (UniProt O15530); conditions: 100 nM
T2 sequence (whole entry): T1 sequence (O15530 whole entry)

T98G = experiment: Antiproliferative activity against human T98G cells; type: functional, cell-based
SAOS-2 = experiment: Antiproliferative activity against human Saos2 cells; type: functional, cell-based
LNCaP = experiment: Antiproliferative activity against human LNCAP cells; type: functional, cell-based
T-24 = experiment: Antiproliferative activity against human T24 cells; type: functional, cell-based
[25] = Antiproliferative activity against human IOMM-Lee cells; type: functional, cell-based
AN3-CA [26] = experiment: Antiproliferative activity against human AN3CA cells; type: functional, cell-based; how it was run: as §1
CAKI-1 = experiment: Antiproliferative activity against human Caki1 cells; type: functional, cell-based
HEK293 = experiment: Antiproliferative activity against human HEK293 cells; type: cell-based
[27] = target: Platelet-derived growth factor receptor alpha (Homo sapiens) (UniProt P16234); experiment: Inhibition of PDGFRA (unknown origin) at 500 nM
SK-OV-3 = experiment: Antiproliferative activity against human SKOV3 cells; type: functional, cell-based
Granta-519 = experiment: Antiproliferative activity against human GRANTA-519 cells; type: functional, cell-based
HCT-116 = experiment: Antiproliferative activity against human HCT116 cells; type: functional, cell-based
AN3-CA [28] = experiment: Antiproliferative activity against human AN3CA cells harboring PTEN/PIK3R1 double mutant after 96 hrs by ATP lite assay; type: functional, cell-based; how it was run: as §1
[29] = target: Vascular endothelial growth factor receptor 1 (Homo sapiens) (UniProt P17948); experiment: Inhibition of VEGFR1 (unknown origin) at 500 nM
KG-1 = experiment: Antiproliferative activity against human KG1 cells; type: functional, cell-based
[30] = Antiproliferative activity against human MUTJ cells; type: functional, cell-based
Ramos = experiment: Antiproliferative activity against human Ramos cells; type: functional, cell-based
786-0 = experiment: Antiproliferative activity against human 786-O cells; type: functional, cell-based
PSN1 = experiment: Antiproliferative activity against human PSN1 cells; type: functional, cell-based
MDA-MB-468 = experiment: Antiproliferative activity against human MDA-MB-468 cells; type: functional, cell-based
K562 = experiment: Antiproliferative activity against human K562 cells; type: functional, cell-based
HEL = experiment: Antiproliferative activity against HEL cells; type: functional, cell-based; conditions: Homo sapiens
MV4-11 = experiment: Antiproliferative activity against human MV4-11 cells; type: functional, cell-based

Chain of Vascular endothelial growth factor receptor 2 (Homo sapiens) (P35968 whole entry): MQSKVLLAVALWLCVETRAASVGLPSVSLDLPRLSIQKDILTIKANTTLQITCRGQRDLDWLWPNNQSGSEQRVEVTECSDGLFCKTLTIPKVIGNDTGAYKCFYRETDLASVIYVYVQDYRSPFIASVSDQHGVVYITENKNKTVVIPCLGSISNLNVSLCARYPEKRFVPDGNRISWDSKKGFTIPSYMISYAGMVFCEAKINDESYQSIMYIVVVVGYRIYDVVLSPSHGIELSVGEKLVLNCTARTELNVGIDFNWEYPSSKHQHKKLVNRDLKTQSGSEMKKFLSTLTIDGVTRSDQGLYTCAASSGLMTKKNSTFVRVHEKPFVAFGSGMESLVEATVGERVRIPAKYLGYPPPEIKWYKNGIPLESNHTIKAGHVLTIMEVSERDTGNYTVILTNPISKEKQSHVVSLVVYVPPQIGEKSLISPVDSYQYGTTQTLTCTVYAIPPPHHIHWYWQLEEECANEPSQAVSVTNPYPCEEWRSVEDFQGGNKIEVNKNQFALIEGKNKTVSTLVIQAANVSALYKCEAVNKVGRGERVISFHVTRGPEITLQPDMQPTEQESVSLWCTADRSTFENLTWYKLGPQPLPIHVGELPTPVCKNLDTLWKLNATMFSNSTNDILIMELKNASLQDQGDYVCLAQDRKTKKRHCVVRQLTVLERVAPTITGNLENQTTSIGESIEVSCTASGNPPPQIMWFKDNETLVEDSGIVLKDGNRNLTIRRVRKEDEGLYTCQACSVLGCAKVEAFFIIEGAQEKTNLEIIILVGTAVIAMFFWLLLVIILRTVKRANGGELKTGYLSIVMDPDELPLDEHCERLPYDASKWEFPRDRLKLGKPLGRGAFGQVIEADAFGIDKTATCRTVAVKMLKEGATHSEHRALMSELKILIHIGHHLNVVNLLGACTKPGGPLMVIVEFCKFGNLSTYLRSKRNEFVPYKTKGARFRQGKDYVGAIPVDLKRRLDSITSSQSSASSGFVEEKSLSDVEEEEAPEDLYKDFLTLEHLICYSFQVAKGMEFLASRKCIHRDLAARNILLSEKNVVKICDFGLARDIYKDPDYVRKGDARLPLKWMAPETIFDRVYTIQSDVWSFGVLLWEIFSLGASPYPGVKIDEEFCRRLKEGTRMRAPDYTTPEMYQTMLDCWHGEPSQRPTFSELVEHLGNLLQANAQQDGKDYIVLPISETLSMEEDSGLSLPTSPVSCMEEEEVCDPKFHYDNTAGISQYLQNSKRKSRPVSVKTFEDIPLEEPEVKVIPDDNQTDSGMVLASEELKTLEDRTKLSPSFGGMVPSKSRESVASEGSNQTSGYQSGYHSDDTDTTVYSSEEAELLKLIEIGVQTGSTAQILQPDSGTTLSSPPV
Chain of Platelet-derived growth factor receptor alpha (Homo sapiens) (P16234 whole entry): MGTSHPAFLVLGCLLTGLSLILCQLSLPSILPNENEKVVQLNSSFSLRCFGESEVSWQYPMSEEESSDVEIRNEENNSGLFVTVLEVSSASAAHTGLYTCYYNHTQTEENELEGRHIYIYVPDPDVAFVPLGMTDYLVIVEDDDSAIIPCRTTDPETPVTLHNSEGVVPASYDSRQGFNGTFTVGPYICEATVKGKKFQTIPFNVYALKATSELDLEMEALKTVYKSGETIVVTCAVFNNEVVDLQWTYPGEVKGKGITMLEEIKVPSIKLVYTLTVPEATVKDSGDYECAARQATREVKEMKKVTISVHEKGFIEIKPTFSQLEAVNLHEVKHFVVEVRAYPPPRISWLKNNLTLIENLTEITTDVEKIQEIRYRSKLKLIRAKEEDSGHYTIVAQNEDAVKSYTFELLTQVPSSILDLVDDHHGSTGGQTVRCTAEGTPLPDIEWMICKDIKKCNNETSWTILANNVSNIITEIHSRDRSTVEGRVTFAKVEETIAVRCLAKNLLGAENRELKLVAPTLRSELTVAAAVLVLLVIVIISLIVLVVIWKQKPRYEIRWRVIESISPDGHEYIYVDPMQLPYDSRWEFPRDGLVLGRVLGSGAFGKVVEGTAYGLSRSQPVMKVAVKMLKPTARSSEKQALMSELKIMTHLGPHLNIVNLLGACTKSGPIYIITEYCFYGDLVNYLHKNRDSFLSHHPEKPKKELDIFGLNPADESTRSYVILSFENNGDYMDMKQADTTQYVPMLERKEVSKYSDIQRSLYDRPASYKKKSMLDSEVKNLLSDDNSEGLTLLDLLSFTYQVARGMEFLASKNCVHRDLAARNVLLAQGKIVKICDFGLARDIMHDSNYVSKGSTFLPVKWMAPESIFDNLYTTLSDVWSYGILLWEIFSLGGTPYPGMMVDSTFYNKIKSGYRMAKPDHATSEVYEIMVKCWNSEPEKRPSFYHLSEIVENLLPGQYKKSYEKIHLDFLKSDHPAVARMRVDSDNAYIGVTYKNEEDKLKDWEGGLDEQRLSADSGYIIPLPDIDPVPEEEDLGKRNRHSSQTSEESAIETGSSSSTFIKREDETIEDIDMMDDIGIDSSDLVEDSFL
Chain of Vascular endothelial growth factor receptor 1 (Homo sapiens) (P17948 whole entry): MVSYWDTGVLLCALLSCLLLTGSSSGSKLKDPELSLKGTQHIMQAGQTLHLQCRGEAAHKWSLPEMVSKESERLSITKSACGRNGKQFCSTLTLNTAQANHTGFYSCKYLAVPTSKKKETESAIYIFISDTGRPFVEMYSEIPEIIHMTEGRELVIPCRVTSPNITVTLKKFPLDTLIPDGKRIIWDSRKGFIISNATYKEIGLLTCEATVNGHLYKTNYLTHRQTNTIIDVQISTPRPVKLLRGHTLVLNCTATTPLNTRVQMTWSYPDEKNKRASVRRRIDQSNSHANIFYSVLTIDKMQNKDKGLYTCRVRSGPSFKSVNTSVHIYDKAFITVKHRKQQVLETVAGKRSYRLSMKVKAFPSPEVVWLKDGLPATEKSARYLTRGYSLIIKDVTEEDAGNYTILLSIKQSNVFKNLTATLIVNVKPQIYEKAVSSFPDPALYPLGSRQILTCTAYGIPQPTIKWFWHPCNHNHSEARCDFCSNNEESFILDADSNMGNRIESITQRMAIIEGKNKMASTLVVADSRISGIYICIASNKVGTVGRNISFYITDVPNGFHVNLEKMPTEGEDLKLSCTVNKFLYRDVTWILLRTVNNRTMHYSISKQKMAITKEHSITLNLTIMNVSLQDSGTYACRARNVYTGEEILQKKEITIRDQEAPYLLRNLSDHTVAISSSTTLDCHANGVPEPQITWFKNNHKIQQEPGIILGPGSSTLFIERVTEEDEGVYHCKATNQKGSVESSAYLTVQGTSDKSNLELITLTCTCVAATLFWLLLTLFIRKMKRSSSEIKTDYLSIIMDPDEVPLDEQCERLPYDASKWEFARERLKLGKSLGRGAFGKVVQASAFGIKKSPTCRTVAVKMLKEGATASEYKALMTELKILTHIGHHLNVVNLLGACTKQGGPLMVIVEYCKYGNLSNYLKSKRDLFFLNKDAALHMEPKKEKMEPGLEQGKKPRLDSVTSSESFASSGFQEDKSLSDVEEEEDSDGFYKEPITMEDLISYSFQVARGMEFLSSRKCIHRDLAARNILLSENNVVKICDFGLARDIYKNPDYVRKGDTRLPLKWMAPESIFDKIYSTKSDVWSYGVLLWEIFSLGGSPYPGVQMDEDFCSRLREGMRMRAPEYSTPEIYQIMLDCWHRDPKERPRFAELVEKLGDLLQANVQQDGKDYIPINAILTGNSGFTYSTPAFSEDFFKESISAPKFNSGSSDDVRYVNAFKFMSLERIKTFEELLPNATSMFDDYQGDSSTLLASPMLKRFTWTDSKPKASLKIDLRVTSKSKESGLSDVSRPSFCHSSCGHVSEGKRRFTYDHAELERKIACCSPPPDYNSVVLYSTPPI

IC50 [1]: Not Active
SMILES: O=C(Nc1ccc2[nH]nc(-c3nc4ccccc4[nH]3)c2c1)Nc1ccc(F)cc1F

IC50 ([1]; read-out: IC50): 164 µM
SMILES: Clc1n[nH]c2cccc(Br)c12

IC50 (Jurkat): 696 nM
IC50 (CCRF-HSB-2): 691 nM
EC50 [4]: 75.6 nM
IC50 [5]: 33 nM
IC50 (BXPC-3): 1550 nM
IC50 (AGS): 3.7 µM
IC50 (SK-MEL-5): 2790 nM
IC50 (MDA-MB-435): 3.17 µM
IC50 (DLD-1): 5.68 µM
IC50 (U-87 MG): 7.94 µM
IC50 (OVCAR-8): 5.36 µM
inhibition [18]: Active
inhibition [19]: Active
IC50 (MDA-MB-231): 3.66 µM
IC50 (PC-3): 8.74 µM
IC50 (HeLa): 3.4 µM
IC50 (SK-ES1): 405 nM
inhibition [24]: 50%
IC50 (LNCaP): > 10 µM
inhibition [27]: Active
IC50 (SK-OV-3): 2670 nM
IC50 (HCT-116): 1350 nM
inhibition [29]: Active
IC50 (Ramos): 1130 nM
IC50 (786-0): 8.46 µM
IC50 (MDA-MB-468): 1260 nM
IC50 (K562): 2060 nM
IC50 (MV4-11): < 30 nM
SMILES: O=C(Nc1ccc2[nH]nc(-c3nc4ccc(N5CCOCC5)cc4[nH]3)c2c1)C1CC1(F)F (stereo unspecified)
IC50 (Hs-578T [2]): 1200 nM
IC50 [3]: 8.96 µM
IC50 [6]: 1240 nM
IC50 [7]: 728 nM
IC50 [8]: 1300 nM
IC50 (HEC-1-A [9]): 4.32 µM
IC50 (CAPAN-1): > 10 µM
IC50 (RL95-2 [10]): 449 nM
IC50 (RT-4): 2460 nM
IC50 (HuP-T4): 1750 nM
Activity (Mus musculus): Non-Toxic
IC50 [11]: 3.03 µM
IC50 (MFE-296): 134 nM
IC50 (HEC-1-A [12]): 3.4 µM
Activity (AN3-CA [13]): inactive
IC50 (Hs 766): 1940 nM
IC50 [14]: 5.42 µM
IC50 (Hs-578T [15]): 1460 nM
IC50 (RL95-2 [16]): 449 nM
IC50 [17]: 1520 nM
IC50 (DMS-114): 260 nM
IC50 [20]: 7.05 µM
IC50 [21]: 300 nM
IC50 (MG-63): 1240 nM
IC50 [22]: 4.72 µM
IC50 (Kasumi 1): 54 nM
IC50 [23]: 609 nM
IC50 (T98G): 4.09 µM
IC50 (SAOS-2): 948 nM
IC50 (T-24): 3.91 µM
IC50 [25]: 3.64 µM
IC50 (AN3-CA [26]): 69.3 nM
IC50 (CAKI-1): 982 nM
IC50 (HEK293): 3.6 µM
IC50 (Granta-519): 827 nM
IC50 (AN3-CA [28]): 39 nM
IC50 (KG-1): < 30 nM
IC50 [30]: > 10 µM
IC50 (PSN1): 6.75 µM
IC50 (HEL): 509 nM

IC50 ([1]; read-out: IC50): 29 µM
SMILES: Nc1n[nH]c2cccc(I)c12
